Laboratory results from BindingDB's records for doi:10.1016/j.bmcl.2019.126908 (University of California Davis, 2020).

Target: T1, Bifunctional epoxide hydrolase 2 (Homo sapiens, UniProt P34913)
T1 sequence (P34913 whole entry): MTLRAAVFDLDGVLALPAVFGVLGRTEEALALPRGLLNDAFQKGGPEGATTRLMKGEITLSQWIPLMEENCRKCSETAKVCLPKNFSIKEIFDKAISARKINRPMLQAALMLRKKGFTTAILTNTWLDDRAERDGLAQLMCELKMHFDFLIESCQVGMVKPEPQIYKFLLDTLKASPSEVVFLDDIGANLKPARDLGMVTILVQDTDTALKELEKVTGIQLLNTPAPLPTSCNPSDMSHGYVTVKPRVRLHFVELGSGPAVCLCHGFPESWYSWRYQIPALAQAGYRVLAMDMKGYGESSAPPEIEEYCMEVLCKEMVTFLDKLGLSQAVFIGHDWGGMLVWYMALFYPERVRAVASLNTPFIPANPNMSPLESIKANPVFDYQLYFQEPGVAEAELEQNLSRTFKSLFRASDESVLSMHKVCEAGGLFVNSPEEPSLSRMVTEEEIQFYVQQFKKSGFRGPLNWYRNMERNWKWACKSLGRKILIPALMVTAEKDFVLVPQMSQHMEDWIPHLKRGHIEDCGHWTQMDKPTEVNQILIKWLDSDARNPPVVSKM
Test: Inhibition of human soluble epoxide hydrolase by kinetic fluorescent assay
In short: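 Kinetic fluorescent read-out; each value is the mean of three separate experiments.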

| IC50 | SMILES |
| --- | --- |
| 56 nM | CC(NC(=O)Nc1ccccc1F)C12CC3CC(CC(C3)C1)C2 (configuration not stated) |
| 94 nM | O=C(Nc1ccc(C23CC4CC(CC(C4)C2)C3)cc1)Nc1ccccc1F |
